Data: the M2OR odorant receptor database

Assays:
Details in all cases: stereoisomer not certain
OR10G2 (Homo sapiens) = molecular target: T1, OR10G2 (Homo sapiens) (UniProt Q8NGC3)
T1 sequence (whole entry): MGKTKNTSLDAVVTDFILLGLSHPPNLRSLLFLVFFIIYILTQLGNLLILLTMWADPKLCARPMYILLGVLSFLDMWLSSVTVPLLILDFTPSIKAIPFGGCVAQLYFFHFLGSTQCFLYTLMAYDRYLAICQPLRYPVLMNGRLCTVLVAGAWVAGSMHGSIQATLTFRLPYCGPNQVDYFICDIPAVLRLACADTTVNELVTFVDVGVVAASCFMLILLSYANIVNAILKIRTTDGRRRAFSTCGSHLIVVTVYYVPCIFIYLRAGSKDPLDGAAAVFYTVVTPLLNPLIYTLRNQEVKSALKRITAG
Summary of the method: (§1)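 Transient luciferase assays in mammalian cell lines were common, though methods varied by source. The values come from published papers and their supplementary material, with extra details from the original authors when needed. Responsive refers to a measured signal the original authors judged statistically different from baseline, and non-responsive (inactive) to the remainder.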

OR10G3 (Homo sapiens) = molecular target: T2, OR10G3 (Homo sapiens) (UniProt Q8NGC4)
T2 sequence (whole entry): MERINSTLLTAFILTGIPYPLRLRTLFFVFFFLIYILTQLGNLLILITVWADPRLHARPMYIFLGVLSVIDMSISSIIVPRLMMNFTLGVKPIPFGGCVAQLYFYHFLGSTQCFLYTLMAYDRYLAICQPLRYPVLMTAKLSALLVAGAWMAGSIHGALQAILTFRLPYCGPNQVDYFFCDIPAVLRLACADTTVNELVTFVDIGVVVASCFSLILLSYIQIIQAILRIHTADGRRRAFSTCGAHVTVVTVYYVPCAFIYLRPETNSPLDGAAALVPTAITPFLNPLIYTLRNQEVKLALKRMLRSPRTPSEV
Summary of the method: as §1

OR10G4 (Homo sapiens) = molecular target: T3, OR10G4 (Homo sapiens) (UniProt Q8NGN3)
T3 sequence (whole entry): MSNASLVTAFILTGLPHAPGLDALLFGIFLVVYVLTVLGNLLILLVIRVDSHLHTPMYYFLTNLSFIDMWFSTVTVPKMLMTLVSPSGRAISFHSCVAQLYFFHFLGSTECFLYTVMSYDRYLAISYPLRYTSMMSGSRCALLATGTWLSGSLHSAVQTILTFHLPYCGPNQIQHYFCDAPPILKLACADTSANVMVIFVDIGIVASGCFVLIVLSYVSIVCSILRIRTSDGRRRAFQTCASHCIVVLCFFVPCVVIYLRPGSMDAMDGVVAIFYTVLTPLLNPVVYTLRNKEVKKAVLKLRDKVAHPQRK
Summary of the method: as §1

OR10G6 (Homo sapiens) = molecular target: T4, OR10G6 (Homo sapiens) (UniProt Q8NH81)
T4 sequence (whole entry): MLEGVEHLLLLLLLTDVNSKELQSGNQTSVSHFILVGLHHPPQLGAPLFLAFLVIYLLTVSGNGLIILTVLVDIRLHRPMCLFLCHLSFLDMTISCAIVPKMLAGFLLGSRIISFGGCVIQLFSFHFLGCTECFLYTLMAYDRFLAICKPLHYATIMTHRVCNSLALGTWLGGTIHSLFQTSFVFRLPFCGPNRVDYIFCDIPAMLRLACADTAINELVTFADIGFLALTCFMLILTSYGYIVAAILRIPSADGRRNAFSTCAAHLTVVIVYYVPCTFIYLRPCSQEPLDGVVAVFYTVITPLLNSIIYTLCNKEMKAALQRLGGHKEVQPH
Summary of the method: as §1

OR10G7 (Homo sapiens) = molecular target: T5, OR10G7 (Homo sapiens) (UniProt Q8NGN6)
T5 sequence (whole entry): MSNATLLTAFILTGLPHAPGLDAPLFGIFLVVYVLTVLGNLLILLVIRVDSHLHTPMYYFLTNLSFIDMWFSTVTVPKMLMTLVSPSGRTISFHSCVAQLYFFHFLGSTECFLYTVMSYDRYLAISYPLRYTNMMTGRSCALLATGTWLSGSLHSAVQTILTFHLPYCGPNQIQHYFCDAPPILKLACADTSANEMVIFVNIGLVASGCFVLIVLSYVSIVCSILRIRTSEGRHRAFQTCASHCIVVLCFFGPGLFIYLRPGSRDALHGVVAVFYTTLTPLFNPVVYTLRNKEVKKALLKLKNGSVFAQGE
Summary of the method: as §1

OR10G8 (Homo sapiens) = molecular target: T6, OR10G8 (Homo sapiens) (UniProt Q8NGN5)
T6 sequence (whole entry): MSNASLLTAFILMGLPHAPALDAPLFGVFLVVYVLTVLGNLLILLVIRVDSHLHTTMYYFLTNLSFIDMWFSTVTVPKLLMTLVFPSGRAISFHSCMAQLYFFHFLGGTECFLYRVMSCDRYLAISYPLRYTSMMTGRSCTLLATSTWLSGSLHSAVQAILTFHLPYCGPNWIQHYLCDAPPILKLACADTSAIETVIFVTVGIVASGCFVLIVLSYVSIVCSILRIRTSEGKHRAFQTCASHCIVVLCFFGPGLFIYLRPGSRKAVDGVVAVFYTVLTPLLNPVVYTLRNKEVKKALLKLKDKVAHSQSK
Summary of the method: as §1

OR10G9 (Homo sapiens) = molecular target: T7, OR10G9 (Homo sapiens) (UniProt Q8NGN4)
T7 sequence (whole entry): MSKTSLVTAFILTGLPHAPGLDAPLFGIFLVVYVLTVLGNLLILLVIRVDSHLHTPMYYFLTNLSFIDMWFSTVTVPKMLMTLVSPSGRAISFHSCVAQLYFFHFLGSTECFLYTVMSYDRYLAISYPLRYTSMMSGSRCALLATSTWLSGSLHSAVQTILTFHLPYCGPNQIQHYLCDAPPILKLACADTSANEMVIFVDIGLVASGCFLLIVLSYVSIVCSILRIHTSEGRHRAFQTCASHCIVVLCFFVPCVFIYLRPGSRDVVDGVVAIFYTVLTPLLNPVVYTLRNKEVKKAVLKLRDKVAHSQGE
Summary of the method: as §1

OR10H1 (Homo sapiens) = molecular target: T8, OR10H1 (Homo sapiens) (UniProt Q9Y4A9)
T8 sequence (whole entry): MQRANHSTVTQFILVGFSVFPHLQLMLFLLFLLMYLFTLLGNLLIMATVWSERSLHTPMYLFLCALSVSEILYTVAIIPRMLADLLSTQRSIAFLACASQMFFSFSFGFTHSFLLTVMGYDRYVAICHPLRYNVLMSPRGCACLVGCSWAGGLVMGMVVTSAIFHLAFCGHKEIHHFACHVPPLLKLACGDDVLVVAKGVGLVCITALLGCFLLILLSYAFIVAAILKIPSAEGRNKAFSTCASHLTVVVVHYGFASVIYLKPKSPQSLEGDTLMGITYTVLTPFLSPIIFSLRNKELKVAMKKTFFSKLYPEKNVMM
Summary of the method: as §1

OR10H2 (Homo sapiens) = molecular target: T9, OR10H2 (Homo sapiens) (UniProt O60403)
T9 sequence (whole entry): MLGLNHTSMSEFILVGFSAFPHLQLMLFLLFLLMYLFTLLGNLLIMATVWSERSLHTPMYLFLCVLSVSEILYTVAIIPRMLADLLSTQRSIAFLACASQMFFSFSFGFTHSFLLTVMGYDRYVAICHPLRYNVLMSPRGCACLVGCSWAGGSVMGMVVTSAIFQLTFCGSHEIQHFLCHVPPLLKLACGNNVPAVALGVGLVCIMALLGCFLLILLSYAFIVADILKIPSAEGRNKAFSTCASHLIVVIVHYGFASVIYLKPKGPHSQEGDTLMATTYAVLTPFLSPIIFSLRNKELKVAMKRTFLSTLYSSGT
Summary of the method: as §1

OR10H3 (Homo sapiens) = molecular target: T10, OR10H3 (Homo sapiens) (UniProt O60404)
T10 sequence (whole entry): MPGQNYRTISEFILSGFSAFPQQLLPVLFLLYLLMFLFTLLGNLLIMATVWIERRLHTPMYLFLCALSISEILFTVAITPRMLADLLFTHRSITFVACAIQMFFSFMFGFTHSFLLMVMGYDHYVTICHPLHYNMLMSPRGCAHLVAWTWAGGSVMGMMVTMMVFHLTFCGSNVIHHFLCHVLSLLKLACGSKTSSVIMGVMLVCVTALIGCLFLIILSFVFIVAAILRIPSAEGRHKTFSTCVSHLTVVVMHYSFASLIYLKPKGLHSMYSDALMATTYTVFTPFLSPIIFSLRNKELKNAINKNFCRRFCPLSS
Summary of the method: as §1

Measured: odorant receptor agonist call;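 further: active if original authors judged signal statistically different from baseline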

CCCC(S)CCOC(C)=O (stereo not given)
inactive: all assays above
